We go through six compounds from ChEMBL document CHEMBL1122233, “Antihypertensive 9-substituted 1-oxa-4,9-diazaspiro[5.5]undecan-3-ones” (J Med Chem, 1983).

For test [1], the system named is Rattus norvegicus. The test can be described thus: Percentage fall in systolic blood pressure after 3 hours at 25 mg/kg given perorally. It counts as functional, Artery. Particulars: route oral. Summed up: (§1)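 Male Okamoto-Aoki spontaneously hypertensive rats, trained, in groups of four matched for mean systolic pressure; five treated groups and one vehicle control run concurrently. Oral dosing in water (solution or suspension, 0.1 mL/10 g) on two consecutive mornings. On day 2, rats were restrained at 30.0 ± 1.0 °C and tail-cuff systolic pressure recorded at 1–4 h; percent fall versus control, 1-tail t test, p ≤ 0.05.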

Test [2] concerns Rattus norvegicus. The test can be described thus: Percentage fall in systolic blood pressure after 4 hours at 25 mg/kg given perorally. It counts as functional, Artery. To be noted: route oral. Summed up: as §1
Test [3] concerns Rattus norvegicus. The test can be described thus: Percentage fall in systolic blood pressure after 1 hr at 25 mg/kg given perorally. It is filed as functional, Artery. To be noted: route oral. Summed up: as §1
Test [4] has as its system Rattus norvegicus. The test can be described thus: Percentage fall in systolic blood pressure after 2 hours at 25 mg/kg given perorally. It is filed as functional, Artery. To be noted: route oral. A digest of the protocol:
as §1

Test [5] deals with Rattus norvegicus. The test can be described thus: Percentage fall in systolic blood pressure after 2 hours at 12.5 mg/kg given perorally. It counts as functional, Artery. Particulars: route oral. Summed up: (§2)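 Male Okamoto-Aoki SHR, four per group, with a concurrent vehicle control group. Oral dosing in water (0.1 mL/10 g) on two consecutive mornings. After the day-2 dose, rats were restrained in a 30 °C chamber. Tail-cuff systolic pressure was taken at 1-4 h from four traces per rat. Result is % decrease versus control mean, by 1-tailed t test, p ≤ 0.05.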

Test [6] relates to Rattus norvegicus. The test can be described thus: Percentage fall in systolic blood pressure after 2 hours at 50 mg/kg given perorally. It is filed as functional, Artery. To be noted: route oral. A digest of the protocol: as §2
Test [7] has as its system Rattus norvegicus. The test can be described thus: Percentage fall in systolic blood pressure after 4 hours at 50 mg/kg given perorally. It counts as functional, Artery. To be noted: route oral. Summed up: as §2
In test [8] the test system is Rattus norvegicus. The test can be described thus: (§3) Percentage fall in systolic blood pressure after 3 hours at 12.5 mg/kg given perorally. It is filed as functional, Artery. Particulars: route oral. A digest of the protocol:
as §2

In test [9] the test system is Rattus norvegicus. The test can be described thus: Percentage fall in systolic blood pressure after 3 hours at 50 mg/kg given perorally. It counts as functional, Artery. Particulars: route oral. A digest of the protocol: as §2
For test [10], the system named is Rattus norvegicus. The test can be described thus: Percentage fall in systolic blood pressure after 1 hr at 50 mg/kg given perorally. It counts as functional, Artery. Particulars: route oral. A digest of the protocol: as §2
Test [11] relates to Rattus norvegicus. The test can be described thus: Percentage fall in systolic blood pressure after 4 hours at 12.5 mg/kg given perorally. It counts as functional, organism-based. Set-up: dose 12.5 mg/kg. Particulars: Artery. Summed up:
as §2

Test [12] has as its system Rattus norvegicus. The test can be described thus: Percentage fall in systolic blood pressure after 1 hr at 12.5 mg/kg given perorally. It counts as functional, Artery. Particulars: route oral. A digest of the protocol: as §2
For test [13], the system named is Rattus norvegicus. Described as §3. It is filed as functional, organism-based. Further details: dose 12.5 mg/kg. To be noted: Artery. Summed up: as §2
Test [14] has as its system Rattus norvegicus. The test can be described thus: Percentage fall in systolic blood pressure after 4 hr at 25 mg/kg given perorally. It counts as functional, organism-based. Set-up: dose 25 mg/kg. Particulars: Artery. Summed up: as §1

Consider `CCN1CC2(CCN(CCCC(=O)c3ccc(F)cc3)CC2)OCC1=O`, for which the “Decrease in SBP” value was determined as 27% in test [1], 13% in test [2], 35% in [3] and 31% in test [4].

Regarding `O=C1COC2(CCN(CCC(=O)c3ccc(F)cc3)CC2)CN1`, the “Decrease in SBP” value in test [2] stood at 20%; in test [3], 27%; in test [4], 24%.

On to `CC1NC(=O)COC12CCN(CCc1c[nH]c3ccccc13)CC2` (stereo not drawn), for which the “Decrease in SBP” value in test [5] came to 36%; in test [6] it was 48%; in test [7], 50%; in test [8], 24%; in test [9] it was 41%; in test [10], 56%. Also, the “Decrease in SBP” value was “Not significant” in [11] and 24% in test [12].

As for `CCC1NC(=O)COC12CCN(CCc1c[nH]c3ccccc13)CC2` (stereo not drawn), the “Decrease in SBP” value in test [5] is 25%; in test [6], 54%; in test [7] it was 43%; in test [9], 41%; in test [10], 40%; in [11], “Not significant”. Also, the figures for the “Decrease in SBP” value in test [12] and in [13] were 21% and “Not significant”, respectively.

Consider `CN1CC2(CCN(CC(O)C3COc4ccccc4O3)CC2)OCC1=O` (stereo in doubt; 60), for which, in test [14], the “Decrease in SBP” value is “Not significant”.

On to `O=C1COC2(CCN(CCc3c[nH]c4ccccc34)CC2)CN1c1cccc(F)c1`, for which the “Decrease in SBP” value in test [1] came to 22%; in test [2], 18%; in [3] it was 29%; in [4], 31%.
